Reference: ChEMBL document CHEMBL1145211, “Substituted 5,5'-diphenyl-2-thioxoimidazolidin-4-one as CB1 cannabinoid receptor ligands: synthesis and pharmacological evaluation” (J Med Chem, 2005)

Experiments:
[1] = target: T1, Cannabinoid receptor 1 (Homo sapiens, UniProt P21554); conditions: CHO, at 10 µM
[2] = target: T1, Cannabinoid receptor 1; test: biochemical; format: cell-based, CHO
[3] = target: T1, Cannabinoid receptor 1; test: Displacement of [3H]SR-141,716A from human Cannabinoid receptor 1 (CB1 receptor) expressed in CHO cells at 10 uM; format: cell-based
How it was run: (§1)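 Membranes (40 µg) from CHO cells stably expressing human CB1 or CB2, with 1 nM [3H]SR141716A (CB1) or 1 nM [3H]CP-55,940 (CB2), and compound at 10 µM. Incubated 1 h at 30 °C in Tris-HCl pH 7.4 with MgCl2, EDTA and 0.5% BSA. Nonspecific binding defined with 10 µM HU-210. Bound ligand recovered on PEI-treated GF/B filters for scintillation counting; reported as % radioligand displaced.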

[4] = target: Cannabinoid receptor 2 (Homo sapiens) (UniProt P34972); test: Displacement of [3H]CP-55940 from human CB2 receptor expressed in CHO cells at 10 uM; format: cell-based
Sequence of Cannabinoid receptor 2 (Homo sapiens) (P34972 whole entry): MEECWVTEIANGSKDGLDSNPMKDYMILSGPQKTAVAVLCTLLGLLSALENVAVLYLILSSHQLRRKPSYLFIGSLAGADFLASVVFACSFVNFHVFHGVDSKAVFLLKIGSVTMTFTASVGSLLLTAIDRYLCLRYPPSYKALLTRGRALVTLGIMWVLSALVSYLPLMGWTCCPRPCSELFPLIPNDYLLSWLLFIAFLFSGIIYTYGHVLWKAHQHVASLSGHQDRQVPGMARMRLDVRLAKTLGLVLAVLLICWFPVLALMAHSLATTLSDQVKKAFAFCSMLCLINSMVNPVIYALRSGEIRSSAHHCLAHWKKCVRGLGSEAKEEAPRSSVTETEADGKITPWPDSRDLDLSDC
How it was run: as §1

[5] = target: T1, Cannabinoid receptor 1; conditions: CHO, 10 uM
[6] = target: T1, Cannabinoid receptor 1; test: Inhibition of [3H]SR-141,716A binding to human CB1 receptor expressed in CHO cells; format: cell-based
How it was run: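 Competition curves on hCB1-CHO membranes (40 µg) with 1 nM [3H]SR141716A and varying compound concentrations, up to 10^-5 M. Incubated 1 h at 30 °C, pH 7.4, 0.5% BSA; final DMSO below 0.1%. Nonspecific binding defined with 10 µM HU-210; filtration, then counting. Ki derived from IC50 by nonlinear fitting and Cheng-Prusoff (Kd 1.13 nM). Mean ± SEM of at least four experiments, each in duplicate.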

T1 sequence (P21554 whole entry): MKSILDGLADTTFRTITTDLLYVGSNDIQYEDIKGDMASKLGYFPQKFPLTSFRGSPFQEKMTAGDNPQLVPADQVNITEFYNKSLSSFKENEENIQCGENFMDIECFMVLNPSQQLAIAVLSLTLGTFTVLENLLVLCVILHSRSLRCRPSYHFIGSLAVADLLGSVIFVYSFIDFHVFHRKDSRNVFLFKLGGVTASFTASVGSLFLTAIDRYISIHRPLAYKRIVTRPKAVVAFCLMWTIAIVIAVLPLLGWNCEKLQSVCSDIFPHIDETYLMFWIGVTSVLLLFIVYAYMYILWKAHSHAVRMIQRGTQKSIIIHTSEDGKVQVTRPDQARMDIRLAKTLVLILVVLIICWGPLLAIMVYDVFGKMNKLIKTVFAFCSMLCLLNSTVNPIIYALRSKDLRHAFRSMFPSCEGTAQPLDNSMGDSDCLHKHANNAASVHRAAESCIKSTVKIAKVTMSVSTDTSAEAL

## CCCCN1C(=O)NC(c2ccc(I)cc2)(c2ccc(I)cc2)C1=O
[1]
  Decrease: -74%
[2]
  Ki: 1.82 µM

## O=C1N(Cc2ccccc2)C(=S)NC1(c1ccccc1)c1ccccc1
[3]
  Displacement: 44.7%
[4]
  Displacement: < 10%

## CCCCCCCCN1C(=O)C(c2ccc(Br)cc2)(c2ccc(Br)cc2)NC1=S
[3]
  Displacement: 23.4%
[4]
  Displacement: < 10%

## C=CCN1C(=O)NC(c2ccc(I)cc2)(c2ccc(I)cc2)C1=O
[1]
  Decrease: -74%

## CCCCCCN1C(=O)C(c2ccc(Br)cc2)(c2ccc(Br)cc2)NC1=S
[3]
  Displacement: 45.5%
[4]
  Displacement: < 10%

## CCCCN1C(=O)C(c2ccc(Br)cc2)(c2ccc(Br)cc2)NC1=S
[3]
  Displacement: 73.8%
[2]
  Ki: 1.41 µM
[4]
  Displacement: < 15%

## O=C1NC(c2ccc(Br)cc2)(c2ccc(Br)cc2)C(=O)N1Cc1ccccc1
[1]
  Decrease: -74%

## C=CCN1C(=O)C(c2ccc(I)cc2)(c2ccc(I)cc2)NC1=S
[1]
  Decrease: -74%
[3]
  Displacement: 94.2%
[2]
  Ki: 0.589 µM
[4]
  Displacement: < 20%

## O=C1N(CCc2ccccc2)C(=S)NC1(c1ccc(Cl)cc1)c1ccc(Cl)cc1
[3]
  Displacement: 79.4%
[2]
  Ki: 3.8 µM
[4]
  Displacement: < 15%

## COCCCN1C(=O)C(c2ccccc2)(c2ccccc2)NC1=S
[3]
  Displacement: 29.4%
[4]
  Displacement: < 15%

## CC(C)N1C(=O)C(c2ccc(Br)cc2)(c2ccc(Br)cc2)NC1=S
[3]
  Displacement: 91.7%
[2]
  Ki: 3.63 µM
[4]
  Displacement: < 15%

## CCCCCCCCN1C(=O)C(c2ccc(Cl)cc2)(c2ccc(Cl)cc2)NC1=S
[3]
  Displacement: 36.6%
[4]
  Displacement: < 10%

## CCN1C(=O)C(c2ccc(Br)cc2)(c2ccc(Br)cc2)NC1=S
[3]
  Displacement: 90.9%
[2]
  Ki: 2.19 µM
[4]
  Displacement: < 20%

## CC(C)CN1C(=O)C(c2ccc(Br)cc2)(c2ccc(Br)cc2)NC1=S
[1]
  Decrease: -74%
[3]
  Displacement: 76.3%
[2]
  Ki: 1.78 µM
[4]
  Displacement: < 20%

## CCCCN1C(=O)NC(c2ccc(Br)cc2)(c2ccc(Br)cc2)C1=O
[1]
  Decrease: -74%

## O=C1N(CCCO)C(=S)NC1(c1ccccc1)c1ccccc1
[3]
  Displacement: 20.8%
[4]
  Displacement: < 10%

## CCCCCCCCN1C(=O)C(c2ccccc2)(c2ccccc2)NC1=S
[3]
  Displacement: 38.8%
[4]
  Displacement: < 20%

## O=C1N(Cc2ccccc2)C(=S)NC1(c1ccc(Br)cc1)c1ccc(Br)cc1
[1]
  Decrease: -74%
[3]
  Displacement: 76%
[2]
  Ki: 0.993 µM
[4]
  Displacement: < 10%

## CCCCN1C(=O)C(c2ccc(I)cc2)(c2ccc(I)cc2)NC1=S
[1]
  Decrease: -74%
[3]
  Displacement: 77.4%
[2]
  Ki: 0.724 µM
[4]
  Displacement: < 20%

## CCCCCCC(C)(C)c1cc(O)c2c(c1)OC(C)(C)[C@H]1CC=C(CO)C[C@H]21 [DEXANABINOL]
[2]
  Ki: 0.0186 µM
[5]
  Increase: 130%

## CCCCCCN1C(=O)C(c2ccccc2)(c2ccccc2)NC1=S
[3]
  Displacement: 38.5%
[4]
  Displacement: < 10%

## CC(C)CN1C(=O)C(c2ccc(Cl)cc2)(c2ccc(Cl)cc2)NC1=S
[1]
  Decrease: -74%
[3]
  Displacement: 76.1%
[2]
  Ki: 2.09 µM
[4]
  Displacement: < 20%

## O=C1N(Cc2ccccc2)C(=S)NC1(c1ccc(Cl)cc1)c1ccc(Cl)cc1
[1]
  Decrease: -74%
[3]
  Displacement: 74.2%
[2]
  Ki: 2.19 µM
[4]
  Displacement: < 15%

## CCCCN1C(=O)C(c2ccccc2)(c2ccccc2)NC1=S
[3]
  Displacement: 42.8%
[4]
  Displacement: < 10%

## CCN1C(=O)C(c2ccccc2)(c2ccccc2)NC1=S
[3]
  Displacement: 40%
[4]
  Displacement: < 10%

## C=CCN1C(=O)C(c2ccc(Br)cc2)(c2ccc(Br)cc2)NC1=S
[1]
  Decrease: -74%
[3]
  Displacement: 87.2%
[2]
  Ki: 0.871 µM
[4]
  Displacement: < 15%

## O=C1N(CCc2ccccc2)C(=S)NC1(c1ccccc1)c1ccccc1
[3]
  Displacement: 29.3%
[4]
  Displacement: < 10%

## C=CCN1C(=O)C(c2ccccc2)(c2ccccc2)NC1=S
[3]
  Displacement: 40%
[4]
  Displacement: < 15%

## O=C1N(Cc2ccco2)C(=S)NC1(c1ccccc1)c1ccccc1
[3]
  Displacement: 59.2%
[4]
  Displacement: < 15%

## CCCCCCCN1C(=O)C(c2ccc(Br)cc2)(c2ccc(Br)cc2)NC1=S
[3]
  Displacement: 34.2%
[4]
  Displacement: < 10%

## CCCCCCCN1C(=O)C(c2ccc(Cl)cc2)(c2ccc(Cl)cc2)NC1=S
[3]
  Displacement: 67.8%
[4]
  Displacement: < 10%

## O=C1N(CCc2ccccc2)C(=S)NC1(c1ccc(Br)cc1)c1ccc(Br)cc1
[3]
  Displacement: 54.6%
[6]
  Ki: > 10 µM
[4]
  Displacement: < 10%

## CCCCCCCN1C(=O)C(c2ccccc2)(c2ccccc2)NC1=S
[3]
  Displacement: 28.8%
[4]
  Displacement: < 10%

## CC(C)N1C(=O)C(c2ccccc2)(c2ccccc2)NC1=S
[3]
  Displacement: 42.8%
[4]
  Displacement: < 10%

## CC(C)CN1C(=O)C(c2ccccc2)(c2ccccc2)NC1=S
[3]
  Displacement: 34.6%
[4]
  Displacement: < 10%
